Here are results for 23 compounds from ChEMBL document CHEMBL1641460, “Potent and selective thiophene urea-templated inhibitors of S6K” (Bioorg Med Chem Lett, 2011).

Data set [1] concerns the target T1, Ribosomal protein S6 kinase beta-1 (Homo sapiens, UniProt P23443). In words: Inhibition of S6K1.
A short description of data set [2]: Kinetic solubility of the compound in 50 mM phosphate buffer at pH 6.5. Type of data set: physicochemical.
Data set [3] in a line: Half life in human liver microsomes at 1 uM by LC/MS/MS analysis. The class given is ADME, Microsome. An outline of the steps: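 Test compound incubated with human liver microsomes to measure Phase I metabolic stability. Remaining compound quantified by LC/MS/MS, and stability reported as half-life (T1/2) in minutes.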
In general terms: Liver microsomes are vesicles of endoplasmic reticulum, rich in cytochrome P450 enzymes.

A short description of data set [4]: Half life in human hepatocytes at 1 uM by LC/MS/MS analysis. Type of data set: ADME, cell-based, Liver, Hepatocyte. An outline of the steps: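 Stability measured in intact human hepatocytes, with remaining parent compound quantified by LC/MS/MS. Result expressed as half-life (T1/2) in minutes.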
In another data set the target is T2, CYP1A2 (Homo sapiens, UniProt P05177).
T2 sequence (P05177 whole entry): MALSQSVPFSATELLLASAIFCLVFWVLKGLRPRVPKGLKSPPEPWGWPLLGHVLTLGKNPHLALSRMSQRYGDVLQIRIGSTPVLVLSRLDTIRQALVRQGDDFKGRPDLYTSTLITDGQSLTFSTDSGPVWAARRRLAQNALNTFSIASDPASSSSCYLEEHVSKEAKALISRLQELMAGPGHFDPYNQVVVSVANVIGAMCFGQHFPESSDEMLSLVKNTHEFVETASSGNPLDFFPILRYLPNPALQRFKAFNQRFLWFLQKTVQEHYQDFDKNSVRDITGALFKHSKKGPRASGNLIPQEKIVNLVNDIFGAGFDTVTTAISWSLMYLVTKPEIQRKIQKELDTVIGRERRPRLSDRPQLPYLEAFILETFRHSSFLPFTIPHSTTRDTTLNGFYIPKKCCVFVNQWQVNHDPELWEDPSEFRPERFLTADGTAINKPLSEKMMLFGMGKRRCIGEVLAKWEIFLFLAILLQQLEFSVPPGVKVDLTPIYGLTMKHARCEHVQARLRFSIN
Kind of data set: Inhibition of CYP1A2 at 3 uM by LC/MS/MS analysis. The class given is ADME.

Another data set addresses CYP2C9 (Homo sapiens, UniProt P11712). Kind of data set: Inhibition of CYP2C9 at 3 uM by LC/MS/MS analysis. Type of data set: ADME.
For the next data set, the target named is CYP2D6 (Homo sapiens, UniProt P10635). In words: Inhibition of CYP2D6 at 3 uM by LC/MS/MS analysis. The class given is ADME.
A further data set deals with CYP3A4 (Homo sapiens, UniProt P08684). In words: Inhibition of CYP3A4 at 3 uM by LC/MS/MS analysis. The class given is ADME.
Data set [5] has as its target Voltage-gated inwardly rectifying potassium channel KCNH2 (Homo sapiens, UniProt Q12809). In words: Displacement of labeled dofetilide from human ERG.
Data set [6] has as its target T1, Ribosomal protein S6 kinase beta-1. In words: Inhibition of S6K1 in ribosomal protein S6 by whole cell assay.

Molecules are shown by their SMILES. ≈ marks a conversion by molar mass, not a printed value.

Chain of CYP3A4 (P08684 whole entry): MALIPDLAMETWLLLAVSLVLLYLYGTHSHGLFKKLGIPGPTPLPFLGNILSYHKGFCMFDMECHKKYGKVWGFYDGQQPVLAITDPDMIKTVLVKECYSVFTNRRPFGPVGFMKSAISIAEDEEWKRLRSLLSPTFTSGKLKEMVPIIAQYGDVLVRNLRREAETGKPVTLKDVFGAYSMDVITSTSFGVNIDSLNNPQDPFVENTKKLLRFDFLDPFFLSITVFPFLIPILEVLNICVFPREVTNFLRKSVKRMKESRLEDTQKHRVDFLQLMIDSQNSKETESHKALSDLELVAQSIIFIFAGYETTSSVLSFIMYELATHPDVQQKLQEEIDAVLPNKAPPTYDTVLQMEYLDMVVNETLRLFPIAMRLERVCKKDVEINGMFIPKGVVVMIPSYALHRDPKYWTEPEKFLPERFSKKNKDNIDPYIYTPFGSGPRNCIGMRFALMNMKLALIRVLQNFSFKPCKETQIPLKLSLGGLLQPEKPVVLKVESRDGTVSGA
Chain of Voltage-gated inwardly rectifying potassium channel KCNH2 (Q12809 whole entry): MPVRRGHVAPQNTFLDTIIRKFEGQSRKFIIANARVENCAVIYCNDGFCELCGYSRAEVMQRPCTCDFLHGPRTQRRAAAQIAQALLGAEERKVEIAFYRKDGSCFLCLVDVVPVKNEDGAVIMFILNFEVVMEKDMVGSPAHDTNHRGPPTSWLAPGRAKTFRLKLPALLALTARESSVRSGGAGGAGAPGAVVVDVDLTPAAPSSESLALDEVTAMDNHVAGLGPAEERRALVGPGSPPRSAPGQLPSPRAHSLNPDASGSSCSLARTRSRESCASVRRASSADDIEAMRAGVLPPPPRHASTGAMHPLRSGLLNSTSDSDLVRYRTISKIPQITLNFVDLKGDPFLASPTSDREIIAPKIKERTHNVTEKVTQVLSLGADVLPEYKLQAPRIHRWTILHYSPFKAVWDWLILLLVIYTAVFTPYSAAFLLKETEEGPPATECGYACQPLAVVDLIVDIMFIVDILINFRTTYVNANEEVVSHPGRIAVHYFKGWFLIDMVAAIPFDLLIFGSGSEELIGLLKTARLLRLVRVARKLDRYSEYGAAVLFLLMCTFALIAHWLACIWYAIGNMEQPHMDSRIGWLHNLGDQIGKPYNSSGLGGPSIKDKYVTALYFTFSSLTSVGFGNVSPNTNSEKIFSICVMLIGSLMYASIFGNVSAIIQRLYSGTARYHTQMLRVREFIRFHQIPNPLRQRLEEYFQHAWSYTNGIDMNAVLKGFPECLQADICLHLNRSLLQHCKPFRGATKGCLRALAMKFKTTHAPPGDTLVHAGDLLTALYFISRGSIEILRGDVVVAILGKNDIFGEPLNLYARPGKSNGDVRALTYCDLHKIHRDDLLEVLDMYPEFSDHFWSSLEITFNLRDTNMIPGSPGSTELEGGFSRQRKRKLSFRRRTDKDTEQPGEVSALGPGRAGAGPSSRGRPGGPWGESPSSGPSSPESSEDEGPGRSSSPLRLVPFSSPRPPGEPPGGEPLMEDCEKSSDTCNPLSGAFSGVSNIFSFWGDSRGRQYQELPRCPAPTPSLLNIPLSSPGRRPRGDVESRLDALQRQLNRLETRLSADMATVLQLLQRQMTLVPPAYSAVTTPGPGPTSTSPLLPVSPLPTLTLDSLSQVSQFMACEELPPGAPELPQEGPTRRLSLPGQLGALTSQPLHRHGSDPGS
T1 sequence (P23443 whole entry): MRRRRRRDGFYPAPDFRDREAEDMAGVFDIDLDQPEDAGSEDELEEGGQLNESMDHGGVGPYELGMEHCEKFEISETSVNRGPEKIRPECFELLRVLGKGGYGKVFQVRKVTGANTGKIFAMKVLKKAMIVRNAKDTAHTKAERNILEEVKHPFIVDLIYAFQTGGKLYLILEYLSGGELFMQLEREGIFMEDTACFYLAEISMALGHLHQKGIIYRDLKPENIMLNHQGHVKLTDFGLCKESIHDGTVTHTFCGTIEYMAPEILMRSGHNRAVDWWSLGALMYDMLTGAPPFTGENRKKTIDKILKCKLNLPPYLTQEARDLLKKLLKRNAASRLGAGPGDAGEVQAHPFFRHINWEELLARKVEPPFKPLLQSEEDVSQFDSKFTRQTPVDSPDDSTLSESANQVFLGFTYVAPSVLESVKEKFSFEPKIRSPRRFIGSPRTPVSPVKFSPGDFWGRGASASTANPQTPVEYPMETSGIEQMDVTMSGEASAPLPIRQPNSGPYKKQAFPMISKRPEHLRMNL
Chain of CYP2D6 (P10635 whole entry): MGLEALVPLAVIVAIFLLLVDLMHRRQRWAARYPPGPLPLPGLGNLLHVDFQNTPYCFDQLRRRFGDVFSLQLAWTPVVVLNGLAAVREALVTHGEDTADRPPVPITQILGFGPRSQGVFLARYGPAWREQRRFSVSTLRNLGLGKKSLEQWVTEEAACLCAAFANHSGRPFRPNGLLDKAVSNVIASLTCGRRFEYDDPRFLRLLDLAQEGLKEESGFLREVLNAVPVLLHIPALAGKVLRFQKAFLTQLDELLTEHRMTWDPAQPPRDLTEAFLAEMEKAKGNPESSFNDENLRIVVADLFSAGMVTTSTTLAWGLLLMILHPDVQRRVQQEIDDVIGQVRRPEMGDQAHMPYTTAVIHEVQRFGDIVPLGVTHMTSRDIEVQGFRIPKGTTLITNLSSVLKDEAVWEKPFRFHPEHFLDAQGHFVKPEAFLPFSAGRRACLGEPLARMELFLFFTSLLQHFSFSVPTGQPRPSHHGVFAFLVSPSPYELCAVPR
Chain of CYP2C9 (P11712 whole entry): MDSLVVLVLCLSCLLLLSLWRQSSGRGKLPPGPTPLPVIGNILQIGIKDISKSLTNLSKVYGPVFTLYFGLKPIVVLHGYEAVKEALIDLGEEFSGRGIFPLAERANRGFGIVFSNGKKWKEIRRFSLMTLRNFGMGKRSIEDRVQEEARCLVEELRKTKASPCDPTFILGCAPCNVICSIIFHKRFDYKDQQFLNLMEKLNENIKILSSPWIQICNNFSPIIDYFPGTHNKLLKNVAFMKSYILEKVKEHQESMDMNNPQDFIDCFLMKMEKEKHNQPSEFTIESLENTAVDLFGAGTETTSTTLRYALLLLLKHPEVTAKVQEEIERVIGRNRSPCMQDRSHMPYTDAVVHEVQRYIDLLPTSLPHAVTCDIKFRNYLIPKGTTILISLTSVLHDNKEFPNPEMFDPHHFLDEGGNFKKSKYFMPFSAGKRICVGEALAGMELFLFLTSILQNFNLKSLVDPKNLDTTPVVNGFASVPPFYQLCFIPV

Take `C[C@H](O)c1cc(C(=O)NCCN(C)C)c(NC(=O)Nc2ccc3[nH]ncc3c2)s1`: the IC50 in [1] stood at 379 nM.
`Cc1c(O)cccc1NC(=O)Nc1sc(C(C)(C)C)cc1C(=O)N1CCS(=O)(=O)CC1`: inhibition in data set [1] was half-maximal at 4000 nM (IC50).
In data set [1], `CC(C)(C)c1cc(C(=O)NCCO)c(NC(=O)Nc2ccc3[nH]ncc3c2)s1` registered a concentration for half-maximal inhibition (IC50) of 19 nM. Also, in data set [2], the solubility (kinetic) amounted to 41 µg/mL (≈ 102 µM). In addition, the half-life at 1 µM is greater than 2 h in data set [3] and 4.38 h in data set [4]. For the same compound, the inhibition at 3 µM at CYP1A2 turned out to be 52%; against CYP2C9, 30%; against CYP2D6, 9%; at CYP3A4 it was 0%. Moreover, the “inhibition (INH)” value in data set [5] was found to be 0%.
`CN(C)CCNC(=O)c1cc(C2CC2)sc1NC(=O)Nc1ccc2[nH]ncc2c1` gave an IC50 in data set [1] of 70 nM.
Turning to `CN(C)CCNC(=O)c1cc(C(C)(C)C)sc1NC(=O)Nc1ccc2[nH]ncc2c1`, the values for the IC50 in data set [1] and in data set [6] were 15 nM and 521 nM, respectively. Besides, the kinetic solubility in data set [2] amounted to 171 µg/mL (≈ 399 µM). Also, the half-life at 1 µM in data set [3] was 0.633 h; in data set [4], 2.08 h. In addition, the inhibition at 3 µM on CYP1A2 worked out at 18%; at CYP2C9 it was 0%; on CYP2D6, 7%; against CYP3A4, 0%. Also, the “inhibition (INH)” value in data set [5] is on record as 28%.
Compound `CC(C)(C)c1cc(C(=O)NCc2ccccc2)c(NC(=O)Nc2ccc3[nH]ncc3c2)s1` displayed an IC50 in data set [1] of 201 nM.
In the case of `CC(C)(C)c1cc(C(=O)N2CCOCC2)c(NC(=O)Nc2ccc3[nH]ncc3c2)s1`, the half-maximal inhibitory concentration (IC50) in [1] was found to be 207 nM.
The compound `CN(C)CCNC(=O)c1cc(-c2ccccc2)sc1NC(=O)Nc1ccc2[nH]ncc2c1` displayed an IC50 in data set [1] of 1900 nM.
In turn, `CC(C)(C)c1ccc(NC(=O)Nc2ccc3[nH]ncc3c2)s1` came in with an IC50 in data set [1] of 19 nM. Moreover, the solubility (kinetic) in data set [2] came to 7 µg/mL (≈ 22.3 µM). This compound also displayed a half-life at 1 µM in data set [3] of 0.917 h. Moreover, the inhibition at 3 µM is 36% on CYP1A2, 52% on CYP2C9, 20% at CYP2D6 and 4% at CYP3A4. For the same compound, the “inhibition (INH)” value in data set [5] stood at 0%.
`COc1ccccc1Oc1ccc(NC(=O)Nc2sc(C(C)(C)C)cc2C(=O)N2CCS(=O)(=O)CC2)cc1` came in with an IC50 in [1] greater than 20000 nM.
`CC(C)(C)c1cc(C(=O)NCc2ccccc2F)c(NC(=O)Nc2ccc3[nH]ncc3c2)s1` gave an IC50 in data set [1] of 191 nM.
In turn, `CC(C)(C)c1cc(C(=O)N2CCS(=O)(=O)CC2)c(NC(=O)Nc2ccc3oc4cccnc4c3c2)s1` displayed an IC50 in [1] greater than 20000 nM.
Compound `Cc1cc(C(=O)NCCN(C)C)c(NC(=O)Nc2ccc3[nH]ncc3c2)s1` showed a half-inhibitory concentration (IC50) in data set [1] of 223 nM.
`CC(C)(C)c1cc(C(=O)N2CCS(=O)(=O)CC2)c(NC(=O)Nc2ccc(Oc3ccccc3F)cc2)s1` had an IC50 in data set [1] greater than 20000 nM.
In data set [1], `CC(C)(C)c1cc(C(=O)N2CCS(=O)(=O)CC2)c(NC(=O)Nc2ccc(Oc3cccnc3)cc2)s1` registered an IC50 of 9000 nM.
On to `CC(C)(C)c1cc(C(=O)N2CCS(=O)(=O)CC2)c(NC(=O)Nc2ccc(Oc3ccccc3)cc2)s1`, for which the IC50 in data set [1] is greater than 20000 nM.
In data set [1], `COCCNC(=O)c1cc(C(C)(C)C)sc1NC(=O)Nc1ccc2[nH]ncc2c1` yielded an IC50 of 7 nM. The compound also returned a kinetic solubility in data set [2] of 10 µg/mL (≈ 24.1 µM). The half-life at 1 µM was greater than 2 h in [3] and 6.12 h in [4]. Besides, the inhibition at 3 µM at CYP1A2 amounted to 45%; against CYP2C9, 14%; at CYP2D6 it was 0%; against CYP3A4, 2%. In addition, the “inhibition (INH)” value in [5] was determined as 0%.
In turn, `CC(C)(C)c1cc(C(=O)N2CCS(=O)(=O)CC2)c(NC(=O)Nc2ccc3[nH]ncc3c2)s1` registered an IC50 in [1] of 34 nM.
Compound `CCc1cc(C(=O)NCCN(C)C)c(NC(=O)Nc2ccc3[nH]ncc3c2)s1` displayed an IC50 in data set [1] of 62 nM.
On the same count and under the same terms, as for `CC(C)(C)c1cc(C(=O)N2CCS(=O)(=O)CC2)c(NC(=O)Nc2ccc(Oc3ccncc3)cc2)s1`, the figure is greater than 20000 nM; as for `C[C@@H](O)c1cc(C(=O)NCCN(C)C)c(NC(=O)Nc2ccc3[nH]ncc3c2)s1`, 196 nM.
With `CC(C)c1cc(C(=O)NCCN(C)C)c(NC(=O)Nc2ccc3[nH]ncc3c2)s1`, the IC50 in data set [1] was 29 nM.
Consider `CC(C)(C)c1cc(C(=O)NC2CC2)c(NC(=O)Nc2ccc3[nH]ncc3c2)s1`, for which the IC50 was found to be 10 nM in data set [1] and 685 nM in data set [6]. Also, in data set [2], the kinetic solubility stood at 10 µg/mL (≈ 25.2 µM). Also, the half-life at 1 µM was greater than 2 h in [3] and 2.3 h in [4]. The inhibition at 3 µM against CYP1A2 was found to be 40%; on CYP2C9, 11%; on CYP2D6, 12%; against CYP3A4, 11%. Moreover, the “inhibition (INH)” value in data set [5] is on record as 0%.

The IC50 is the concentration at which inhibition is half-maximal. Lower therefore signals inhibition by little substance. The solubility (kinetic) is solubility judged after dilution from a stock solution rather than from solid. Broadly, the half-life is how long it takes for the measured level to halve. Read a low half-life as rapid decline. By inhibition is commonly meant the drop in the measured response relative to a control, in per cent.
